From PubChem BioAssay come the findings set out here.

The term viability denotes a read-out of living cells in per cent, often relative to untreated cells. For orientation: inhibition means the drop in the measured response relative to a control, in per cent.

SMILES strings stand for the structures. Values without a mark were called inactive. Results filed as inconclusive are left out. Activity calls are given as the source filed them.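 How the source made its calls, unless noted: active means viability increase at or above a cutoff of the median across tested compounds plus 3 SD (cut at about 8.5% in these data, passing the limit was not always enough); inconclusive means some gains above the cutoff, reason not given; inactive means the rest.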

Assay [1] in a line: S. cerevisiae growth inhibition in permissive medium (OD615), pilot counter-assay for S. cerevisiae lifespan shortening project, permissive growth control (AID 705;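 active means growth inhibition above 25% in both replicates, a cutoff set 3 SD above the mean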). The following applies: OD615, 24 h, at 10 µM, hits give high values. Summed up: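 System: Engineered DeaD yeast | Buffer or medium: SC raffinose/galactose permissive medium | Incubation: Cells pre-grown 4 h, then 24 h compound exposure, 30 °C humidified | Measured by: Absorbance (optical density) at 615 nm | Read-out: Reduction in yeast growth (OD615)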

The nature of assay [2]: S. cerevisiae growth inhibition in restrictive medium, OD615, pilot screen, restrictive growth control, yeast lifespan reduction project (AID 706;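 active means growth inhibition above a set limit, 3 SD over mean compound inhibition, in both replicates, cut at about 43% in these data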;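 further: modified DeaD lifespan yeast strain shifted to restrictive glucose medium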). The following applies: OD615, 48 h, at 10 µM, hits give high values. Summed up: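 Material: modified S. cerevisiae; Medium: glucose-based CSMM-D restrictive medium; Compound dosing: one concentration, 10 µM final, 0.25% DMSO; Incubation: 48 h compound exposure at 30 °C; Measured by: OD615.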

Assay [3] can be described thus: doxorubicin toxicity protection in MRP-1 cells – H69AR cells, CellTiter-Glo, duplicate, MRP-1 activator project, pilot screen (AID 807).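 Further: compound pretreatment 18-22 h then 72 h combined with doxorubicin; 0% = doxorubicin alone and 100% = vehicle without doxorubicin.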 Particulars: H69AR viability with doxorubicin, CellTiter-Glo luminescence; at 10 µM; hits give high values.
A short description of assay [4]: viability of HCT116 without oncogenic beta-catenin – human colon tumor cells, pilot screen (AID 823;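 active means cell viability at or below a set limit in both duplicate runs, the limit being the all-compound median minus 4 SD, cut at about 23% in these data, passing the limit was not always enough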;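 further: 0% = wells killed by 20 µM Hyamine and 100% = untreated DMSO cell wells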). Particulars: HCT116 beta-catenin knockout viability, CellTiter-Glo, 60 h; at 10 µM; hits give low values. In general terms: ATP-based viability assays read luminescence as a measure of living cells.
The nature of assay [5]: viability of PTEN-null HCT116 cells – cell-based, HCT116 clonal line, CellTiter-Glo, pilot screen (AID 824;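 active means viability at or below 27.92% in each of two runs, the all-compound median minus 4 SD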;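 further: 0% = 20 µM Hyamine control and 100% = vehicle cell control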). The following applies: HCT116 PTEN-deleted viability, 60 h, at 10 µM, hits give low values.
Assay [6] is described as follows: RAM pathway blockade in budding yeast – dse1pr::URA3 reporter, 5-FOA selection, pilot screen (AID 869;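 active means inhibition over a set limit, the all-compound mean plus 3 SD, in both replicate runs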;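 further: 0% = DMSO wells with no growth and 100% = 10 µM 1-NA-PP1 with full growth; RAM network block rescues cells from 5-FOA so hits raise OD615 growth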). The following applies: S. cerevisiae dse1pr::URA3 5-FOA growth, OD615, 2 d; at 10 µM; hits give high values; strain carries analog-sensitive mutant Cbk1 kinase.
Assay [7] is described as follows: RAM signaling pathway blockade in yeast – S. cerevisiae, Pdr1DBD-CYC8 efflux-inhibited sensitized strain, primary screen (AID 1298;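 active means RAM network inhibition above 8.4% in each of two replicates, 3 SD over the compound average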;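 further: 0% = DMSO untreated cells without growth and 100% = 10 µM 1-NA-PP1 full growth; higher means more yeast growth rescued from 5-FOA killing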). Particulars: S. cerevisiae cbk1-as DSE1-URA3 strain, 5-FOA growth OD615, 2 d; at 50 µM; hits give high values.

Consider `COc1ccc(C(=O)N2CCN(c3ccc(C)cc3)CC2)cc1OC`, for which the growth inhibition was -10.4% in assay [1] and -14.2% in assay [2]. Also, in assay [3], the viability increase is -1.27%. In addition, the results for the viability in assay [4] and in assay [5] were 103% and 90.2%, respectively. Besides, the inhibition in assay [6] was 0.81%. In assay [7], the RAM network inhibition was 3.75%.
In the case of `Cn1c(=O)c2c(nc(CN3CCOCC3)n2CCCO)n(C)c1=O`, the growth inhibition in assay [1] was -5.86%; in assay [2], -3.44%. In assay [3], the viability increase was -0.74%. The figures for the viability in assay [4] and in assay [5] were 102% and 101%, respectively. Further, the inhibition in assay [6] is 1.76%. For the same compound, in assay [7], the RAM network inhibition was 6.48%.
For the compound `Cc1nccn1-c1ncnc2sc3c(c12)CCCC3`, the growth inhibition was -7.46% in assay [1] and 0.84% in assay [2]. For the same compound, in assay [3], the viability increase is -3.49%. Further, the viability is 95.3% in assay [4] and 93.5% in assay [5]. The inhibition in assay [6] is 1.15%. Further, the RAM network inhibition in assay [7] was 2.86%.
Turning to `CCOC(=O)c1ccc(N2C(=O)CC(N3CCN(Cc4ccccc4)CC3)C2=O)cc1` (stereo unspecified), the growth inhibition is -18.6% in assay [1] and -15.4% in assay [2]. The viability increase in assay [3] is 0.7%. Also, the viability is 101% in assay [4] and 103% in assay [5]. In assay [6], the inhibition was 0.175%. For the same compound, the RAM network inhibition in assay [7] is 2.65%.
For `Cc1cc(Nc2ccc(C)c(C)c2)n2nc(C)nc2n1`, the values for the growth inhibition in assay [1] and in assay [2] were 6.21% and 10.1%, respectively. The viability increase in assay [3] was -4.63%. Besides, the viability is 105% in assay [4] and 96.9% in assay [5]. The inhibition in assay [6] was 0.77%. Also, the RAM network inhibition in assay [7] was 3.69%.
As for `CC1(C(=O)NC2CCCCC2)CCC(=O)N1Cc1cccnc1` (stereo unspecified), the growth inhibition was -8.59% in assay [1] and -7.4% in assay [2]. Besides, the viability increase in assay [3] is -0.54%. In addition, the viability in assay [4] was 102%; in assay [5], 104%. The inhibition in assay [6] is 0.95%. Moreover, the RAM network inhibition in assay [7] is 0.89%.
For `C=CCNC(=O)C1CCN(S(=O)(=O)c2ccc(Br)cc2)CC1`, the growth inhibition in assay [1] is -8.89%; in assay [2] it was -18%. In assay [3], the viability increase was -2.46%. The viability in assay [4] and in assay [5] was 48.1% throughout. In addition, the inhibition in assay [6] is 0.52%. In assay [7], the RAM network inhibition is 1.76%.
Consider `CCOc1ccccc1NC(=O)CSc1nnc(-c2ccco2)n1Cc1ccco1`, for which the results for the growth inhibition in assay [1] and in assay [2] were 3.23% and 2.22%, respectively. For the same compound, the viability increase in assay [3] was -2.48%. Moreover, the figures for the viability in assay [4] and in assay [5] were 95.7% and 88.2%, respectively. Moreover, the inhibition in assay [6] is -0.165%. Moreover, in assay [7], the RAM network inhibition is 3.85%.
Take `C=CCOC(=O)C1=C(C)NC(=O)NC1/C=C/c1ccccc1` (stereo unspecified): the growth inhibition is -5.98% in assay [1] and -13.1% in assay [2]. Also, in assay [3], the viability increase was -0.12%. Moreover, the viability is 92.5% in assay [4] and 95% in assay [5]. For the same compound, the inhibition in assay [6] was 2.77%. Besides, in assay [7], the RAM network inhibition was 8.11%.
In the case of `Brc1ccc(CSc2nnc(-c3ccccn3)n2Cc2ccco2)cc1`, the figures for the growth inhibition in assay [1] and in assay [2] were 2.3% and 28.9%, respectively. Besides, the viability increase in assay [3] is -3.69%. Besides, the viability is 15.2% (active) in assay [4] and 15.7% (active) in assay [5]. In assay [6], the inhibition was 2.53%. Further, in assay [7], the RAM network inhibition is 7.63%.
For the compound `Nc1nc(SCc2ccc(Cl)cc2)ns1`, the figures for the growth inhibition in assay [1] and in assay [2] were 10.4% and 7.05%, respectively. Moreover, the viability increase in assay [3] was 1.03%. Further, the viability in assay [4] is 98.4%; in assay [5], 89.2%. Also, in assay [6], the inhibition was 0.695%. In assay [7], the RAM network inhibition is 0.78%.
Turning to `Cc1onc(-c2ccccc2Cl)c1C(=O)Nc1c(C)n(C)n(-c2ccccc2)c1=O`, the results for the growth inhibition in assay [1] and in assay [2] were -7.2% and 3.75%, respectively. Also, the viability increase in assay [3] was 0.84%. Moreover, the viability was 104% in assay [4] and 103% in assay [5]. In addition, the inhibition in assay [6] was 0.355%. In assay [7], the RAM network inhibition is 3.34%.
Turning to `O=C(O)CCCNS(=O)(=O)c1ccc(F)cc1`, the growth inhibition in assay [1] is -5.7%; in assay [2] it was -0.905%. Moreover, the viability increase in assay [3] was -1.33%. For the same compound, the viability in assay [4] was 105%; in assay [5] it was 101%. For the same compound, the inhibition in assay [6] was 1.14%. Besides, the RAM network inhibition in assay [7] is 0.11%.
With `CCN1c2ccccc2NC2N=C(OC)C(c3ccccc3)C21` (stereo unspecified), the growth inhibition in assay [1] was -38.2%; in assay [2], 7.12%. For the same compound, the viability increase in assay [3] is -8.25%. The viability in assay [4] is 3.31% (active); in assay [5] it was 2.97% (active). Moreover, in assay [6], the inhibition is 2.47%. The RAM network inhibition in assay [7] is 3.8%.
For the compound `CNC(=O)c1c(NC(=O)c2ccc(S(=O)(=O)N3CCOCC3)cc2)sc2c1CCC2`, the growth inhibition in assay [1] was -0.09%; in assay [2], -0.055%. The viability increase in assay [3] was -0.97%. The viability in assay [4] was 95.9%; in assay [5] it was 91.8%. Also, the inhibition in assay [6] was 0.78%. Besides, in assay [7], the RAM network inhibition is 4.58%.
On to `S=c1sc2c(N3CCOCC3)ncnc2n1-c1ccccc1`, for which the growth inhibition was -11.6% in assay [1] and 8.65% in assay [2]. Besides, the viability increase in assay [3] was -3.12%. Further, the viability in assay [4] was 102%; in assay [5], 94.9%. For the same compound, the inhibition in assay [6] was 1.64%. In addition, the RAM network inhibition in assay [7] was 4.8%.
As for `O=C(CN1CCOc2ccccc21)N1CCCC1`, the values for the growth inhibition in assay [1] and in assay [2] were -21.1% and -8.8%, respectively. The viability increase in assay [3] is -5.56%. The viability is 100% in assay [4] and 90.5% in assay [5]. In addition, the inhibition in assay [6] was 0.98%. The RAM network inhibition in assay [7] was 1.32%.
Consider `CCN1CCN(CC(=O)NC2CCCC2)C(=O)C1=O`, for which the growth inhibition in assay [1] was 5.56%; in assay [2], -5%. Besides, the viability increase in assay [3] was 0.46%. In addition, the viability in assay [4] is 114%; in assay [5], 94.9%. Besides, the inhibition in assay [6] was 1.52%. Besides, the RAM network inhibition in assay [7] was 1.79%.
